Experimental data published in the array DNA melting data of Ke et al. (doi:10.1101/2024.01.08.574731).

Assays:
[1] = melting temperature; fluorescence melt of hairpins on a sequencing array, two-state fit, raised by 9.35 °C to match UV melts; settings: sodium 0.088 M
Method in brief: (§1)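 Melting temperature and folding enthalpy were derived from bootstrapped two-state fits. The fitted temperatures were raised by 9.35 °C to agree with UV melts, and four replicates were combined by inverse variance. The underlying data were Cy3 fluorescence images of library hairpins, with annealed Cy3 and quencher oligos, on a sequenced MiSeq flow cell in 50 mM Na-HEPES pH 8.0, 25 mM NaCl, taken in 2.5 °C steps up to 60 °C, normalised to pre-quench Cy3 and to control constructs.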

[2] = folding enthalpy; higher = less favourable; fluorescence melt of hairpins on a sequencing array, two-state fit; settings: sodium 0.088 M
Method in brief: as §1

Sequence | Tm [1] | folding enthalpy [2]
GGTGAGGGAAACCTCGCC ((.((((....)))).)) | 58.1 °C | -153 kJ/mol
GATCTAGCATTAGATC ((((((....)))))) | 47.6 °C | -182 kJ/mol
GAACGGACGAAAGTCTTC (((..(((....)))))) | 20.7 °C | -29.8 kJ/mol
GCTGCGCGAAAGCAAAGC (((..((....))..))) | 62 °C | -128 kJ/mol
GATTCAGGAAACTGAATC (((((((....))))))) | 55.7 °C | -154 kJ/mol
GTGCTAGCGAAAGCTCAC (((..(((....)))))) | 42.1 °C | -40.1 kJ/mol
GCTCAGCGAAAGCCGCGC ((.(.((....)).).)) | 42 °C | -74.6 kJ/mol
GATCTCCATCGAGATC ((((((....)))))) | 50.7 °C | -144 kJ/mol
GTCCTACCGAAAGGTGAC (((..(((....)))))) | 32.5 °C | -46.2 kJ/mol
CGCGGAAGCGTCCGCG ((((((....)))))) | 53.2 °C | -55.9 kJ/mol
GATCTGGGAGCAGATC ((((((....)))))) | 53.8 °C | -148 kJ/mol
GATCCCCCTTGGGATC ((((((....)))))) | 57.7 °C | -166 kJ/mol
CGGTCGGAAACGAAGCCG ((((((....)))..))) | 38.1 °C | -101 kJ/mol
GGATACGAAAGTACTCC ((((((....))).))) | 37.9 °C | -95.7 kJ/mol
GTCTTCGAAAGAACGAC ((((((....))).))) | 37.6 °C | -88.7 kJ/mol
GCGCCTCGAAAGAGACGC (((.(((....))).))) | 59.4 °C | -107 kJ/mol
CGCGGAAAAACAACCGCG ((..............)) | 49.8 °C | -110 kJ/mol
GGCCTCGAAAGAGAAGCC ((((((....)))..))) | 47.9 °C | -109 kJ/mol
GCATCCGAAAGGACTGC ((((((....))).))) | 47.8 °C | -62.6 kJ/mol
CGGCGCCGGAAACGGCCG (((..(((....)))))) | 54.8 °C | -37.3 kJ/mol
GGATGTCGAAAGACGTCC (((.(((....))).))) | 61 °C | -162 kJ/mol
GGGGAGTCGAAAGACCCC (((..(((....)))))) | 54.7 °C | -122 kJ/mol
GATCTTTAAGAAGATC ((((((....)))))) | 41.5 °C | -146 kJ/mol

Sequence | Tm [1] | folding enthalpy [2]
GCGAGTCGAAAGACACGC (((.(((....))).))) | 66.6 °C | -161 kJ/mol
GCACGACGAAAGTCTGC (((.(((....)))))) | 52.4 °C | -87.2 kJ/mol
GGAGGACGAAAGTCGTCC (((.(((....))).))) | 59.4 °C | -121 kJ/mol
GATTCCGAAAGGAATATC ((((((....)))..))) | 46.6 °C | -72.6 kJ/mol
GATCGAGCCCTCGATC ((((((....)))))) | 56.4 °C | -176 kJ/mol
GGGCACGAAAGTGTACCC ((((((....)))..))) | 50.3 °C | -77 kJ/mol
GTGGATGGAAACATCCGC (.(((((....))))).) | 56.1 °C | -117 kJ/mol
GCTACTGGAAACAATAGC ((((.((....)).)))) | 31.3 °C | -77.3 kJ/mol
GGATGTCCGAAAGGATCC (((..(((....)))))) | 32.2 °C | -59.8 kJ/mol
GCGCTAGGAAACCAGCAC (.(((.(....).))).) | 26.8 °C | -40.5 kJ/mol
GTGAAGCGAAAGCTCCAC (((.(((....))).))) | 50 °C | -100 kJ/mol
GATCCGGCCCGGATC ((((((...)))))) | 58.9 °C | -128 kJ/mol
GGAGTCGAAAGACAGTCC ((((((....)))..))) | 31.5 °C | -59.8 kJ/mol
GGAAGTGGAAACACTTCC (((((((....))))))) | 61 °C | -226 kJ/mol
GATCGGGCCCCGATC ((((((...)))))) | 57.5 °C | -185 kJ/mol
GCACCGCGAAAGCCATGC (((..((....))..))) | 28.6 °C | -41 kJ/mol
GATCAGTGTTCTGATC ((((((....)))))) | 50.2 °C | -156 kJ/mol
GGCCGAGGAAACCCGACC ((.((.(....).)).)) | 34 °C | -104 kJ/mol
GACGCCGAAAGGCAAGTC ((((((....)))..))) | 48.9 °C | -82.4 kJ/mol
GCGCACGGAAACGTGCAC (.(((((....))))).) | 52.2 °C | -42.1 kJ/mol
GATTGCGGAAACGTAGTC ((.(.((....)).).)) | 29.8 °C | -47.7 kJ/mol
GATCGTAGTTACGATC ((((((....)))))) | 56.8 °C | -129 kJ/mol
GAGAATGGAAACATTTTC ((.((((....)))).)) | 29.4 °C | -61.8 kJ/mol

Sequence | Tm [1] | folding enthalpy [2]
GGCCTGCGAAAGCAAGCC (((.(((....))).))) | 58.5 °C | -126 kJ/mol
GATCCCCATTGGGATC ((((((....)))))) | 59.6 °C | -157 kJ/mol
GTAGGCGAAAGCCCATAC ((((((....)))..))) | 28.2 °C | -37.1 kJ/mol
GAGGCCCGAAAGGGTCTC (((.(((....))).))) | 67.4 °C | -132 kJ/mol
GATCCTGATCAGGATC ((((((....)))))) | 56.1 °C | -167 kJ/mol
GCGCGGCGAAAGCCCCGC (((.(((....))).))) | 59.4 °C | -158 kJ/mol
GCCAACCCGAAAGGGGGC (((..(((....)))))) | 51.8 °C | -78.6 kJ/mol
GGACAGGGAAACCCGTCC ((((.((....)).)))) | 50.8 °C | -143 kJ/mol
GCCAGGGGAAACCCCAGC ((..(((....)))..)) | 38.3 °C | -90 kJ/mol
GCTCAGCGAAAGCTAGC (((.(((....)))))) | 49.4 °C | -83.5 kJ/mol
GTTTCGGGAAACTGGAAC (((.(.(....).).))) | 39.8 °C | -56.6 kJ/mol
GATCTCATGGGAGATC ((((((....)))))) | 54 °C | -155 kJ/mol
GTGCACACGAAAGTGCAC (((..(((....)))))) | 60 °C | -129 kJ/mol
GTCCACGAAAGTGGTGAC ((((((....)))..))) | 38.2 °C | -40.9 kJ/mol
GATCTCGCCGGAGATC ((((((....)))))) | 54.4 °C | -149 kJ/mol
CGCGGAAATCTCCGCG ((((((....)))))) | 62.2 °C | -168 kJ/mol
GAGTGGGGAAACCCACCC (.(((((....))))).) | 42.7 °C | -50.9 kJ/mol
GTCACTGGAAACAGTAAC ((.((((....)))).)) | 31.3 °C | -65.3 kJ/mol
GCAGCGCGAAAGCGACGC ((..(((....)))..)) | 60.7 °C | -77 kJ/mol
GTACCGGAAACGGTAC ((((((....)))))) | 64.7 °C | -153 kJ/mol
GAAAGTGGAAACACTCTC ((.((((....)))).)) | 26.6 °C | -81.3 kJ/mol
GATCGATAGCTCGATC ((((((....)))))) | 49.6 °C | -175 kJ/mol
GCTTTGCGAAAGCCGAGC (((..((....))..))) | 41.9 °C | -66.8 kJ/mol

Sequence | Tm [1] | folding enthalpy [2]
GCGAATGTTCGC ((((....)))) | 50.3 °C | -108 kJ/mol
GATCACTGTCGTGATC ((((((....)))))) | 54.9 °C | -156 kJ/mol
GCTTACCCGAAAGGGAGC (((..(((....)))))) | 39 °C | -63.8 kJ/mol
GGTTTCCCGAAAGGGACC (((..(((....)))))) | 33.8 °C | -51.4 kJ/mol
GAATCTGGAAACAGACTC ((.((((....)))).)) | 29.1 °C | -73.9 kJ/mol
GTCGTCGAAAGACACGAC ((((((....)))..))) | 48.1 °C | -69.8 kJ/mol
GAAAAGGGAAACTTTTTC (((((.(....).))))) | 29.6 °C | -48.3 kJ/mol
GATTTCGGAAACGAGATC (((.(((....))).))) | 41.6 °C | -125 kJ/mol
GACCCGGGAAACTGGGTC (((((.(....).))))) | 59.2 °C | -156 kJ/mol
GCCGGGCGAAAGCGCTGC ((.(.((....)).).)) | 43 °C | -85.1 kJ/mol
GAGGAAACGAAAGTTCTC (((..(((....)))))) | 24.6 °C | -55.6 kJ/mol
GTCTATGGAAACATAGAC (((((((....))))))) | 54.9 °C | -179 kJ/mol
CGGCGACGGAAACGTCCG (((..(((....)))))) | 38.5 °C | -72.8 kJ/mol
GCCCAAGAAATTGGGC ((((((....)))))) | 63.1 °C | -139 kJ/mol
GCTACGCGAAAGCTTTGC ((.(.((....)).).)) | 36.7 °C | -54.3 kJ/mol
GCCTGCGAAAGCACTGGC ((((((....)))..))) | 49.9 °C | -83.8 kJ/mol
GATCTACTTTTAGATC ((((((....)))))) | 39.8 °C | -138 kJ/mol
GATCACAAAAGTGATC ((((((....)))))) | 54.7 °C | -154 kJ/mol
CGGATACGGAAACGTCCG (((..(((....)))))) | 40.4 °C | -77.6 kJ/mol
GTGCCTGGAAACAGGCGC (.(((((....))))).) | 65 °C | -85.1 kJ/mol
GCTTGCGGAAACGCGAGC (((.(((....))).))) | 64 °C | -122 kJ/mol
GGGTTTGAAAAAACCC ((((((....)))))) | 58.4 °C | -167 kJ/mol
GATCACAGAGTGATC ((((((...)))))) | 60.8 °C | -146 kJ/mol
